Measured values: ChEMBL document CHEMBL1268891, “Novel synthetic 2-amino-10-(3,5-dimethoxy)benzyl-9(10H)-acridinone derivatives as potent DNA-binding antiproliferative agents” (Bioorg Med Chem, 2010)
Activity calls are given as the source filed them. The rule behind the calls is not given here.

How the values were obtained:
[1] = target: T1, DNA topoisomerase 1 (Homo sapiens) (UniProt P11387); assay: Inhibition of human recombinant DNA topoisomerase 1-mediated DNA cleavage assessed as relaxation of supercoiled pBR322 plasmid DNA at 50 uM […] by ethidium bromide staining
T1 sequence (whole entry): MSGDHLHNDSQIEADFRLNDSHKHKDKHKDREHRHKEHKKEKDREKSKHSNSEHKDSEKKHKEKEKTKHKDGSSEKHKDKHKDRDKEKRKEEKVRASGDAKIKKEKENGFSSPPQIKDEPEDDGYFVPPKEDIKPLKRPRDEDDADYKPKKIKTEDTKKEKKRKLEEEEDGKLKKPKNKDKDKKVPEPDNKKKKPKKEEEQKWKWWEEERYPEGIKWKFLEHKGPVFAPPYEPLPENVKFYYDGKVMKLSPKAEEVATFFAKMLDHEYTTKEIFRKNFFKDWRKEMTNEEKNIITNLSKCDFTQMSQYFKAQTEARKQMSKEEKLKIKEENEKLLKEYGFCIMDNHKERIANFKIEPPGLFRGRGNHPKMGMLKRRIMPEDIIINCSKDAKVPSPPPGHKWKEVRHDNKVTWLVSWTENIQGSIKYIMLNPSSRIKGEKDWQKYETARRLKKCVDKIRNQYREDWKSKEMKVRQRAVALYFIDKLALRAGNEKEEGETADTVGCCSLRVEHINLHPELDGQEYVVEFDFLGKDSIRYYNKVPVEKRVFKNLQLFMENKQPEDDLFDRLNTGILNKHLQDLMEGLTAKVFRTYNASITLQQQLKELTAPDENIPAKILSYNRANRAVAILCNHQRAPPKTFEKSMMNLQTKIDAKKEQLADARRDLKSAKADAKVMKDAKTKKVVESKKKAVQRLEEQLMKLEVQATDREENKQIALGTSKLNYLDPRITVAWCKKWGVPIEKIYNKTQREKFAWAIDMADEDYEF
In short: (§1)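 pBR322 (100 ng) incubated with 1.0 unit recombinant human topoisomerase I, with or without compound (10–50 or 250 μM), for 30 min at 37 °C. DMSO control included. Products run on 1% agarose in TAE at 100 V for 25 min and stained with ethidium bromide.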

[2] = target: T1, DNA topoisomerase 1 (Homo sapiens); assay: Inhibition of human recombinant DNA topoisomerase 1-mediated DNA cleavage assessed as relaxation of supercoiled pBR322 plasmid DNA at 250 uM […] by ethidium bromide staining; in short: as §1
CCRF-CEM = assay: Cytotoxicity against human CCRF-CEM cells after 48 hrs by MTT assay; type: functional, cell-based
In short: (§2)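 CCRF-CEM cells grown in RPMI 1640 with 10% FBS and penicillin/streptomycin at 37 °C, 5% CO₂. Seeded at 2×10^5 cells/mL and exposed to graded doses from DMSO stock, in quintuplicate, for 48 h. MTT (5 mg/mL) added for 4 h, formazan dissolved in DMSO and read at 490 nm. IC50 is the concentration giving 50% growth inhibition.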

Calf thymus DNA [3] = assay: Binding affinity to calf thymus DNA assessed as intercalation by UV-vis spectral analysis; type: nucleic-acid assay; settings: Bos taurus
In short: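 Compound at 40 μM titrated with ct DNA at 0–80 μM in 10 mM Tris-HCl, 50 mM NaCl, pH 7.2. Incubated 5 min, then spectra read in a 1.0 cm quartz cell. Kb obtained from a plot of [DNA]/(εa−εf) against [DNA], with DNA concentration in base pairs.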

A549 = assay: Cytotoxicity against human A549 cells after 48 hrs by MTT assay; type: functional, cell-based; settings: A549, 48 h
In short: as §2, with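 “A549, HepG2 and MCF7” for “CCRF-CEM”, “DMEM” for “RPMI 1640”, “treated with” for “exposed to”, “MTT” for “MTT (5 mg/mL)”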

MCF7 = assay: Cytotoxicity against human MCF7 cells after 48 hrs by MTT assay; type: functional, cell-based; settings: MCF7, 48 h
In short: as §2, with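 “A549, HepG2 and MCF7” for “CCRF-CEM”, “DMEM” for “RPMI 1640”, “treated with” for “exposed to”, “MTT” for “MTT (5 mg/mL)”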

HepG2 = assay: Cytotoxicity against human HepG2 cells after 48 hrs by MTT assay; type: functional, cell-based; settings: HepG2, 48 h
In short: as §2, with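 “A549, HepG2 and MCF7” for “CCRF-CEM”, “DMEM” for “RPMI 1640”, “treated with” for “exposed to”, “MTT” for “MTT (5 mg/mL)”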

Calf thymus DNA [4] = assay: Binding affinity to calf thymus DNA assessed as intercalation at 20 uM by fluorescence emission spectral analysis; type: nucleic-acid assay; settings: Bos taurus
In short: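 Compound at about 20 μM final (from 5 mM DMSO stock) in 10 mM Tris-HCl, 50 mM NaCl, pH 7.2, with or without ct DNA at 20 or 40 μM final. Emission recorded after equilibrium on excitation at 380 nm. DNA concentration set by A260 (6600 M⁻¹ cm⁻¹ per phosphate; A260:A280 1.87).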

| Structure (SMILES) | Activity [1] | Activity [2] | IC50 (CCRF-CEM) | Kb (Calf thymus DNA [3]) | IC50 (A549) | IC50 (MCF7) | IC50 (HepG2) | Activity (Calf thymus DNA [4]) |
| --- | --- | --- | --- | --- | --- | --- | --- | --- |
| CCN(CC)CCC(=O)Nc1ccc2c(c1)c(=O)c1ccccc1n2Cc1cc(OC)cc(OC)c1 | inactive | Active | 720 nM | – | – | – | – | – |
| COc1cc(Cn2c3ccccc3c(=O)c3cc(NC(=O)CCN4CCCCC4)ccc32)cc(OC)c1 | inactive | Active | 600 nM | – | – | – | – | – |
| COc1cc(Cn2c3ccccc3c(=O)c3cc(NC(=O)CCCCCN)ccc32)cc(OC)c1 | inactive | Active | 750 nM | – | – | – | – | – |
| COc1cc(Cn2c3ccccc3c(=O)c3ccccc32)cc(OC)c1 | inactive | Active | – | – | – | – | – | – |
| COc1cc(Cn2c3ccccc3c(=O)c3cc(NC(=O)CCN4CCC(O)CC4)ccc32)cc(OC)c1 | inactive | Active | 640 nM | – | – | – | – | – |
| COc1cc(Cn2c3ccccc3c(=O)c3cc(NC(=O)C(N)C(C)C)ccc32)cc(OC)c1 (stereo unspecified) | inactive | Active | 810 nM | – | – | – | – | – |
| COc1cc(Cn2c3ccccc3c(=O)c3cc(NC(=O)CCCCN)ccc32)cc(OC)c1 | inactive | Active | 1190 nM | – | – | – | – | – |
| COc1cc(Cn2c3ccccc3c(=O)c3cc(NC(=O)C(C)N)ccc32)cc(OC)c1 (stereo unspecified) | inactive | Active | 610 nM | – | – | – | – | – |
| COc1cc(Cn2c3ccccc3c(=O)c3cc(NC(=O)CCCN)ccc32)cc(OC)c1 | inactive | Active | 670 nM | – | – | – | – | – |
| COc1cc(Cn2c3ccccc3c(=O)c3cc(NC(=O)CCN)ccc32)cc(OC)c1 | inactive | Active | 2550 nM | – | – | – | – | – |
| COc1cc(Cn2c3ccccc3c(=O)c3cc(NC(=O)CCN4CCCC4)ccc32)cc(OC)c1 | inactive | Active | 280 nM | 5 ×10⁴ /M | 25.9 µM | 5.7 µM | 4 µM | Active |
| COc1cc(Cn2c3ccccc3c(=O)c3cc(NC(=O)CN)ccc32)cc(OC)c1 | Active | – | 390 nM | 1.5 ×10⁵ /M | 3.4 µM | 11.7 µM | 6.5 µM | Active |
| COc1cc(Cn2c3ccccc3c(=O)c3cc(NC(=O)CCN(C)C)ccc32)cc(OC)c1 | inactive | Active | 910 nM | – | – | – | – | – |
| COc1cc(Cn2c3ccccc3c(=O)c3cc(NC(=O)CCN(CCO)CCO)ccc32)cc(OC)c1 | inactive | Active | 950 nM | – | – | – | – | – |
| COc1cc(Cn2c3ccccc3c(=O)c3cc(NC(=O)C(N)CCCCN)ccc32)cc(OC)c1 (stereo unspecified) | inactive | Active | 750 nM | – | – | – | – | – |
| COc1cc(Cn2c3ccccc3c(=O)c3cc(NC(=O)CCN4CCOCC4)ccc32)cc(OC)c1 | inactive | Active | 3010 nM | – | – | – | – | – |
